Structures are written as SMILES. Active and inactive are the calls of the source. The rule behind the calls is not given here.

A short description of series [1]: Cytotoxicity against HEK293A cells assessed as reduction in cell viability after 24 hrs by MTT assay. The settings on record: human, hek293-a. The class given is cell-based. In a few lines:
(§1)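 Log-phase cells seeded at 1 × 10⁴ per well. Lung cancer lines (A549, NCI-H23, NCI-H460) and normal lines (IMR-90, QSG-7701, HEK-293A) each exposed to 1, 3, 10, 30 and 100 μM for 24 h. MTT (5 mg/mL stock) added for 2 h at 37°C, formazan dissolved in DMSO, absorbance read at 490 nm. Three independent experiments, mean ± SD.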
(In general: Tetrazolium dyes change colour on reduction, which living cells bring about.)

Another series deals with NCI-H23. The series is described as follows: Cytotoxicity against human NCI-H23 cells assessed as reduction in cell viability after 24 hrs by MTT assay. Type of series: functional, cell-based. In a few lines:
as §1

For series [2], the system named is A549. The series is described as follows: Induction of apoptosis in human A549 cells assessed as early apoptotic cells at 3 uM after 3 hrs by Annexin V-FITC/propidium iodide staining-based flow cytometric analysis (reference value: 2.73%). The class given is functional. For orientation: In flow cytometry, cells or beads pass a laser one at a time.
The test system of series [3] is A549. Briefly: Induction of apoptosis in human A549 cells assessed as late apoptotic cells at 3 uM after 12 hrs by Annexin V-FITC/propidium iodide staining-based flow cytometric analysis (reference value: 4.52%). Type of series: functional.
Series [4] concerns A549. The series is described as follows: Induction of apoptosis in human A549 cells assessed as early apoptotic cells at 3 uM after 6 hrs by Annexin V-FITC/propidium iodide staining-based flow cytometric analysis (reference value: 2.73%). The class given is functional.
In series [5] the test system is A549. Briefly: Induction of apoptosis in human A549 cells assessed as early apoptotic cells at 3 uM after 12 hrs by Annexin V-FITC/propidium iodide staining-based flow cytometric analysis (reference value: 2.73%). The class given is functional.
A short description of series [6]: Cytotoxicity against human QSG7701 cells assessed as reduction in cell viability after 24 hrs by MTT assay. The class given is cell-based. In a few lines:
as §1

The test system of series [7] is A549. Briefly: Induction of apoptosis in human A549 cells assessed as late apoptotic cells at 3 uM after 24 hrs by Annexin V-FITC/propidium iodide staining-based flow cytometric analysis (reference value: 4.52%). The class given is functional.
For series [8], the system named is A549. Briefly: Induction of apoptosis in human A549 cells assessed as early apoptotic cells at 3 uM after 24 hrs by Annexin V-FITC/propidium iodide staining-based flow cytometric analysis (reference value: 2.73%). Type of series: functional.
A further series deals with NCI-H460. The series is described as follows: Cytotoxicity against human NCI-H460 cells assessed as reduction in cell viability after 24 hrs by MTT assay. Type of series: functional, cell-based. In short, it runs like this:
as §1

Series [9] has as its system A549. Briefly: Induction of apoptosis in human A549 cells assessed as late apoptotic cells at 3 uM after 3 hrs by Annexin V-FITC/propidium iodide staining-based flow cytometric analysis (reference value: 4.52%). The class given is functional.
In the next series the test system is IMR-90. The series is described as follows: Cytotoxicity against human IMR90 cells assessed as reduction in cell viability after 24 hrs by MTT assay. The class given is cell-based. To be noted: imr-90, 24 h. In short, it runs like this: as §1
Series [10] relates to A549. Briefly: Induction of apoptosis in human A549 cells assessed as late apoptotic cells at 3 uM after 6 hrs by Annexin V-FITC/propidium iodide staining-based flow cytometric analysis (reference value: 4.52%). Type of series: functional.

Turning to `O=c1[nH]cc(F)c(=O)[nH]1` [FLUOROURACIL], the Activity result is recorded as “Toxic” in series [1]; 7.91% in the series on A549 [2]; 5.83% in the series on A549 [3]; 10.68% in the series with A549 [4]; 13.87% with A549 [5]; “Toxic” in [6]. For the same compound, the Activity in the series with A549 [7] was 4.22%; in the series with A549 [8] it was 23.86%; in the series on A549 [9], 4.75%; in the series with IMR-90, “Toxic”; in the series with A549 [10], 4.6%. In addition, the result in the series on NCI-H23 and with NCI-H460 was Active.

For the origin of these results see ChEMBL document CHEMBL4400568, “The design of 1,4-naphthoquinone derivatives and mechanisms underlying apoptosis induction through ROS-dependent MAPK/Akt/STAT3 pathways in human lung cancer cells” (Bioorg Med Chem, 2019).
